Test results reported in ChEMBL document CHEMBL1132974 (J Med Chem, 2000).
Values joined by “and” are separate entries in the source; they are usually repeats but may differ in a detail not shown here. Equal entries are not always repeated. Each block holds one molecule with its values, some of them ahead of it.

Columns and labels:
[1] = target: Histamine H1 receptor (Cavia porcellus) (UniProt P31389); experiment: concentration of mepyramine was determined; value ranges from 1 to 30; type: functional
Sequence of Histamine H1 receptor (Cavia porcellus) (P31389 whole entry): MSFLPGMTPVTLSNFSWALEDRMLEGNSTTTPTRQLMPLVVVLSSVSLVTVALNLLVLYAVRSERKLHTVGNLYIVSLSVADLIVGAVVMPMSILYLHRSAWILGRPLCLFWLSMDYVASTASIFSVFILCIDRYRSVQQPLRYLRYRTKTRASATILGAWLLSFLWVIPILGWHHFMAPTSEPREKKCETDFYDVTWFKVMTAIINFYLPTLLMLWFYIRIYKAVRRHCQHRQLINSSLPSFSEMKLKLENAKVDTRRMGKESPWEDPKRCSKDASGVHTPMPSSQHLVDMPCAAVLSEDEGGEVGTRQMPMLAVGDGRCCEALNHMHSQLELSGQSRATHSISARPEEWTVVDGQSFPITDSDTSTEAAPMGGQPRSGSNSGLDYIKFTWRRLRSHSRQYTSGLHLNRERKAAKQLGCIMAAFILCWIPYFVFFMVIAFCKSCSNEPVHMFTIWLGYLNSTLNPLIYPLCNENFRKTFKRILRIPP
Method in brief: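 Guinea-pig ileum segments (either sex), mounted isotonically (0.5 g preload) at 37 °C in aerated Tyrode's with 0.1 µM atropine. […] Full pA2 was taken from an Arunlakshana-Schild plot with the slope constrained to unity.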

[2] = target: Histamine H1 receptor (Rattus norvegicus) (UniProt P31390); experiment: maximum relaxation evoked by carbachol in relaxed rat aortic rings with intact endothelium, submaximally precontracted with 15.8 nM U-46,619; type: functional, tissue-based; details: Aorta
Target sequence in this assay (P31390 whole entry): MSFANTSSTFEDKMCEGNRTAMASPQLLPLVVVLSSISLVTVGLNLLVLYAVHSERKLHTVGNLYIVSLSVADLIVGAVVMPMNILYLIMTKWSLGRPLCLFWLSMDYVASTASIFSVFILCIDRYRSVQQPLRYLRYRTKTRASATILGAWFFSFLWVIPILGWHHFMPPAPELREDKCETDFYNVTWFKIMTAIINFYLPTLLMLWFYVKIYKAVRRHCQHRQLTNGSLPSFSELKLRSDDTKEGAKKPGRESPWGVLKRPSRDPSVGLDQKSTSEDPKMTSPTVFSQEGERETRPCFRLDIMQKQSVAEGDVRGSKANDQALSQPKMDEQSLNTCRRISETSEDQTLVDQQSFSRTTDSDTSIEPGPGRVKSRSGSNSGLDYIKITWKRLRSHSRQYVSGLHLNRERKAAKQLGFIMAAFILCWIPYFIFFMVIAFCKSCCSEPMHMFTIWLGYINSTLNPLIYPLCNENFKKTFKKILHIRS

[3] = target: Histamine H1 receptor (Cavia porcellus) (UniProt P31389); experiment: The compound was evaluated for intrinsic activity i.e. maximum histamine controls relative to contraction evoked by 10 uM PGF2-alpha; type: functional
Method in brief: (§1)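 Endothelium-denuded guinea-pig aortic rings, set up as in the contraction assay, challenged twice with PGF2α (10 µM). Rings were precontracted with a threshold PGF2α level (usually 0.4–1.5 µM, 10–20% of the 10 µM response).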

[4] = target: Histamine H1 receptor (Cavia porcellus) (UniProt P31389); experiment: The compound was evaluated for intrinsic activity i.e. second curves of histamine controls set to 100%, aorta primed with histamine; termed: intrinsic activity
[5] = target: Histamine H1 receptor (Cavia porcellus) (UniProt P31389); experiment: Negative logarithm of receptor dissociation constant Kp was reported guinea pig ileal whole segment; type: functional
Method in brief: (§2)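 Guinea-pig ileum (0.1 µM atropine, 37 °C Tyrode's). […] Where several partial-agonist concentrations were used, the overall value comes from a Kaumann-Marano plot with slope constrained to unity.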

[6] = target: Serotonin 3 (5-HT3) receptor; experiment: Compound was evaluated for its antagonist affinity towards 5-hydroxytryptamine 3 receptor of guinea pig; type: functional, Cavia porcellus
Method in brief: (§3)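 Functional antagonism assays in guinea-pig tissues, each run with 1 µM mepyramine present: M3 (whole ileum), β1 (right atrium), 5-HT1B (iliac artery), 5-HT3 (quiescent ileal longitudinal muscle with myenteric plexus). Results are given as apparent pA2, or pD'2 when only curve depression occurred.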

[7] = target: Histamine H1 receptor (Cavia porcellus) (UniProt P31389); experiment: Antagonist effects was studied on contraction of guinea-pig ileum preparation; value ranges from 3 to 30; f means observed by Kaumann-Marano plot; type: functional, tissue-based
[8] = target: Histamine H1 receptor (Cavia porcellus) (UniProt P31389); experiment: Intrinsic activity was reported in guinea pig ileum whole segment; type: functional, tissue-based
[9] = target: Histamine H1 receptor (Rattus norvegicus) (UniProt P31390); experiment: Intrinsic activity of the histamine as reported in relaxed rat aortic rings with intact endothelium, submaximally precontracted with 15.8 nM U-46,619; type: functional, tissue-based; details: Aorta
Target sequence in this assay (P31390 whole entry): as above

[10] = target: Histamine H1 receptor (Cavia porcellus) (UniProt P31389); experiment: Intrinsic activity was reported at a concentration of 10 uM; type: functional
[11] = target: Histamine H1 receptor (Cavia porcellus) (UniProt P31389); experiment: Intrinsic activity was reported in endothelium-denuded guinea pig(pre contracted with PGF-2 alpha) at a concentration of 10 uM; type: functional; method in brief: as §1
[12] = target: Histamine H1 receptor (Cavia porcellus) (UniProt P31389); experiment: pA2 was recorded in endothelium-denuded guinea pig(pre contracted with PGF-2 alpha).value ranges from 5.66 to 6.19
[13] = target: Histamine H1 receptor (Cavia porcellus) (UniProt P31389); experiment: Intrinsic activity was reported in guinea pig ileal whole segment.; type: functional
[14] = target: Histamine H1 receptor (Cavia porcellus) (UniProt P31389); experiment: Relative potency was recorded in endothelium-denuded guinea pig; value ranges from 5.68 to 5.93; type: functional
Method in brief: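 Guinea-pig thoracic aortic rings (2–4 mm), endothelium rubbed off, isometric (10 mN), modified Krebs-Henseleit (1.80 mM Ca2+), 37 °C. Cimetidine, corticosterone and cocaine (30 µM each), prazosin and yohimbine (0.3 µM each) and propranolol (0.1 µM) were present. […] The pEC50 shift was corrected using untreated control preparations.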

[15] = target: Histamine H1 receptor (Rattus norvegicus) (UniProt P31390); experiment: Relative potency was recorded in relaxed rat aortic rings; value ranges from […] to […]; type: functional, tissue-based; details: Aorta
Target sequence in this assay (P31390 whole entry): as above

[16] = target: Histamine H1 receptor (Rattus norvegicus) (UniProt P31390); experiment: The compound was evaluated for intrinsic activity i.e. maximum histamine controls relative to contraction evoked by 10 uM PGF2-alpha in relaxed rat aortic rings; type: functional, tissue-based; details: Aorta
Target sequence in this assay (P31390 whole entry): as above

[17] = target: Histamine H1 receptor (Cavia porcellus) (UniProt P31389); experiment: Negative logarithm of receptor dissociation constant Kp was reported; type: functional; method in brief: as §2
[18] = target: Histamine H1 receptor (Cavia porcellus) (UniProt P31389); experiment: Negative logarithm of receptor dissociation constant Kp was reported in guinea pig ileum whole segment; type: functional, tissue-based; method in brief: as §2
[19] = target: Histamine H1 receptor (Rattus norvegicus) (UniProt P31390); experiment: The compound was evaluated for intrinsic activity in relaxed rat aortic rings with intact endothelium, submaximally precontracted with 15.8 nM U-46,619; type: functional, tissue-based; parameters: unit not given here; details: Aorta
Target sequence in this assay (P31390 whole entry): as above

Histamine H1 receptor [20] = target: Histamine H1 receptor (Rattus norvegicus, UniProt P31390); experiment: Effective concentration for agonism activity in relaxed rat aortic rings with intact endothelium, submaximally precontracted with 15.8 nM U-46,619; type: functional, tissue-based, Aorta
Sequence of Histamine H1 receptor (Rattus norvegicus, UniProt P31390) (P31390 whole entry): as above

[21] = target: Histamine H1 receptor (Rattus norvegicus) (UniProt P31390); experiment: concentration of mepyramine was determined
Target sequence in this assay (P31390 whole entry, looked up): as the sequence (P31390 whole entry) above

[22] = target: Histamine H1 receptor (Cavia porcellus) (UniProt P31389); experiment: Intrinsic activity was reported in guinea pig ileum whole segment.; type: functional, tissue-based
Histamine H1 receptor [23] = target: T1, Histamine H1 receptor (Cavia porcellus, UniProt P31389); experiment: Effective concentration for agonist activity in guinea pig ileum whole segment; type: functional, tissue-based
T1 sequence (P31389 whole entry): as the sequence (P31389 whole entry) above

[24] = target: Histamine H1 receptor (Cavia porcellus) (UniProt P31389); experiment: Relative potency in guinea pig ileum whole segment; value ranges from 51 to 88; type: functional, tissue-based
[25] = target: Histamine H1 receptor (Rattus norvegicus) (UniProt P31390); experiment: Relative potency was recorded in relaxed rat aortic rings with intact endothelium, submaximally precontracted with 15.8 nM U-46,619; value ranges from 244 to 450.; type: functional, tissue-based; details: Aorta
Target sequence in this assay (P31390 whole entry): as the sequence (P31390 whole entry) above

Histamine H1 receptor [26] = target: T1, Histamine H1 receptor; experiment: Antagonism of guinea pig ileum contraction at 100 nM mepyramine; type: functional, tissue-based; details: in the assay text read “at 5 nM mepyramine” for “at 100 nM mepyramine”; read-out: pA2 (converted)
Method in brief: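 Guinea-pig whole ileal segments (2.0–2.5 cm), isotonic, preload 0.5 g, Tyrode's at 37 °C, 95% O2/5% CO2, with 0.1 µM atropine throughout. […] Apparent pA2 = −log c + log(r−1); full pA2 from Schild plot, slope fixed at 1.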

Histamine H3 receptor = Histamine H3 receptor (Cavia porcellus, UniProt Q9JI35); experiment: Compound was evaluated for its antagonist affinity towards Histamine H3 receptor of guinea pig; type: functional; details: read-out: pA2 (converted)
Sequence of Histamine H3 receptor (Q9JI35 whole entry): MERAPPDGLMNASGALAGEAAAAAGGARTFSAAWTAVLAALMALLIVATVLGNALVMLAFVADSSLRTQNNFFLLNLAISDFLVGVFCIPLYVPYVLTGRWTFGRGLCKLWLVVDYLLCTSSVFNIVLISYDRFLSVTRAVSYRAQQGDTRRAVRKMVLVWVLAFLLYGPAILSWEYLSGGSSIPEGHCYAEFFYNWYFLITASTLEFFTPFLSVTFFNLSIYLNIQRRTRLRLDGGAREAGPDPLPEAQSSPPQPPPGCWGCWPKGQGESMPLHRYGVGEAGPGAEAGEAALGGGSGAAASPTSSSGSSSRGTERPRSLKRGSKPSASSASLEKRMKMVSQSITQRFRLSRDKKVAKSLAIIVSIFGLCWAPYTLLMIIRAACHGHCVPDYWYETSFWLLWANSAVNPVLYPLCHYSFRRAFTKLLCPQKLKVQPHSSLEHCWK
Method in brief: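 Electrically stimulated guinea-pig ileal longitudinal muscle with myenteric plexus, isometric (7.5 mN). Cumulative (R)-α-methylhistamine curves were run with and without test compound (20 min), with 1 µM mepyramine present. Values were apparent pA2, or pD'2 where curves were depressed.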

[27] = target: Muscarinic acetylcholine receptor M3 (Cavia porcellus, UniProt Q8VH26); experiment: Compound was evaluated for its antagonist affinity towards Muscarinic acetylcholine receptor M3 of guinea pig; type: functional; details: read-out: pA2 (converted); method in brief: as §3
Sequence of Muscarinic acetylcholine receptor M3 (Q8VH26 whole entry): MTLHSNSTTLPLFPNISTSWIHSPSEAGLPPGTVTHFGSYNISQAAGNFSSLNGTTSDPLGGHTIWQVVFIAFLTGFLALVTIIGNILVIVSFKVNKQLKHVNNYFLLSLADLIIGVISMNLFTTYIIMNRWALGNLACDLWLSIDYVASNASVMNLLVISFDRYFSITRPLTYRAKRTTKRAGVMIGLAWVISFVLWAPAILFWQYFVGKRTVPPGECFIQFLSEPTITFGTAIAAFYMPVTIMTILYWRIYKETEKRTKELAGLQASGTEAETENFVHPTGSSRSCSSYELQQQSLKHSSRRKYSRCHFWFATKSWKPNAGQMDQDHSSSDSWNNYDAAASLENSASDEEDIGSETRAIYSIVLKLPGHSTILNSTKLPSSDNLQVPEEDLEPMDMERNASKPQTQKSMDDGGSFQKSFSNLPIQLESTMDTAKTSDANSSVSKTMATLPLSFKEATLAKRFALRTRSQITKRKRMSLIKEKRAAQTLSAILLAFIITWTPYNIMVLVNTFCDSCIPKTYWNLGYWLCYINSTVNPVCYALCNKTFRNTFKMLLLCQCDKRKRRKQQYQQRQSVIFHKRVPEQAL

Histamine H2 receptor = Histamine H2 receptor (Cavia porcellus, UniProt P47747); experiment: Compound was evaluated for its antagonist affinity towards Histamine H2 receptor of guinea pig; type: functional; details: read-out: pA2 (converted)
Sequence of Histamine H2 receptor (P47747 whole entry): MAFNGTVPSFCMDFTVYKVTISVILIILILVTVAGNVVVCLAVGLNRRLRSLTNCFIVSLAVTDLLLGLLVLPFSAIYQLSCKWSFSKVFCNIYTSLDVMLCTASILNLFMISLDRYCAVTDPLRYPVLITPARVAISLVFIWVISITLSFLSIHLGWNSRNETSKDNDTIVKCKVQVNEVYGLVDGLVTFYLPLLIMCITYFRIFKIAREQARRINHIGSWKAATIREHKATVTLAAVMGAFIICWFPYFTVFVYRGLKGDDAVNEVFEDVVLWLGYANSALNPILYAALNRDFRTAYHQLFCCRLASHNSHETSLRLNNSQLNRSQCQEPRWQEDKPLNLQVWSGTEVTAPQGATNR

Concentration [1]: 30 nM
Emax [2]: 46
Emax [3]: 84
Emax [4]: 72
pKp [5]: 6.04
pA2 [6]: < 5.7
Concentration [7]: 30 µM
Emax [8]: 100
Emax [9]: 50
SMILES: NCCc1c[nH]c(CCC(c2ccccc2)c2ccccc2)n1

Emax [10]: 0
Emax [11]: 0
pA2 [12]: 5.92
Emax [13]: 2
pA2 [14]: 5.8
pA2 [15]: 5.72
Emax [16]: 0
pKp [17]: 5.94
SMILES: NCCc1c[nH]c(CCCC(c2ccccc2)c2ccccc2)n1

pKp [18]: 6.52
Emax [19]: 21
EC50 (Histamine H1 receptor [20]): 1.35 µM
Concentration [21]: 100 nM
Emax [22]: 28
EC50 (Histamine H1 receptor [23]): 0.295 µM
Relative potency [24]: 67
Relative potency [25]: 331
SMILES: c1ccc(C(CCc2nc(CCN3CCCC3)c[nH]2)c2ccccc2)cc1

Kb (Histamine H1 receptor [26]): 0.00155 µM
Kb (Histamine H3 receptor): > 1 µM
pKp [18]: 5.75
Kb [27]: 1.02 µM
Emax [19]: 44 and 47
EC50 (Histamine H1 receptor [20]): 0.646 µM
Kb (Histamine H2 receptor): 31.6 µM
Emax [22]: 89
EC50 (Histamine H1 receptor [23]): 0.302 µM
SMILES: CCNCCc1c[nH]c(CCC(c2ccccc2)c2ccccc2)n1
